# Active and inactive are the calls of the source. The rule behind the calls is not given here.
# Experiments:
# [1] = biological target: Matrix metalloproteinase-9 (Homo sapiens) (UniProt P14780); assay: Inhibition of MMP-9 activity in human HT1080 cells by gelatin zymography; format: cell-based; details: HT-1080
# Summary of the method: (§1)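 HT1080 human fibrosarcoma cells grown in DMEM with 10% FBS; cells treated with compound, 0.5% DMSO as vehicle control, dose series 2.5–10 µM. Conditioned media run on 10% polyacrylamide/0.4% SDS gels containing 2 mg/ml gelatin, non-reducing, 120 V 150 min. Gels washed in 2.5% Triton X-100 30 min, developed overnight at 37 °C (50 mM Tris–HCl pH 7.6, 200 mM NaCl, 5 mM CaCl2, 0.2% Brij-35). Bands quantified densitometrically as % inhibition; triplicates, three independent experiments.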
# [2] = biological target: 72 kDa type IV collagenase (Homo sapiens) (UniProt P08253); assay: Inhibition of MMP-2 activity in human HT1080 cells by gelatin zymography; format: cell-based; details: HT-1080; summary of the method: as §1
# Chain of 72 kDa type IV collagenase (Homo sapiens) (P08253 110-660 limits assumed): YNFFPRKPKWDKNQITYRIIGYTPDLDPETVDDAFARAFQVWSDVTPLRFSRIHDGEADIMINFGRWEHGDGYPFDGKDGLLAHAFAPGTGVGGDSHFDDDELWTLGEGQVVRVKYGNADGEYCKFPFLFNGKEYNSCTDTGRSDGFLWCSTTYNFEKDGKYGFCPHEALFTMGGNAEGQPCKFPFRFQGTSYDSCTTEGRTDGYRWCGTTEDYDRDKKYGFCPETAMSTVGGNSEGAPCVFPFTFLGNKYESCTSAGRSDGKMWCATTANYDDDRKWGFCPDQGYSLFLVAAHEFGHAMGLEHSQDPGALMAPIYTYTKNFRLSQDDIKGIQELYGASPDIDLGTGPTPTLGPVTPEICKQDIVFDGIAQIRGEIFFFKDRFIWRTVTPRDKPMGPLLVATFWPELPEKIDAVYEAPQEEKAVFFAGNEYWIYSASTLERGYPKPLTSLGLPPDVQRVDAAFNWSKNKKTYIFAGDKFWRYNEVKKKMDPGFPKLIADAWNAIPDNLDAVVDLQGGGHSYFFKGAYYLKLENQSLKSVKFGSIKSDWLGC
# [3] = biological target: 72 kDa type IV collagenase (Homo sapiens) (UniProt P08253); assay: Inhibition of MMP-2 activity in human HT1080 cells at 10 uM by gelatin zymography; format: cell-based; details: HT-1080; summary of the method: as §1
# [4] = biological target: Matrix metalloproteinase-9 (Homo sapiens) (UniProt P14780); assay: Inhibition of MMP-9 activity in human HT1080 cells at 10 uM by gelatin zymography; format: cell-based; details: HT-1080; summary of the method: as §1
# [5] = Cytotoxicity against human HT1080 cells up to 7.5 uM; format: cell-based; details: ht-1080
# [6] = biological target: Matrix metalloproteinase 2/9 (Homo sapiens) (UniProt P08253+P14780); assay: Inhibition of MMP2/9 in human HT1080 cells assessed as reduction in degradation of fluorescien gelatin at 5 uM after 24 hrs by gelatin degradation assay; format: cell-based; details: HT-1080
# Chain of Matrix metalloproteinase 2/9 (Homo sapiens) (P08253 whole entry, looked up): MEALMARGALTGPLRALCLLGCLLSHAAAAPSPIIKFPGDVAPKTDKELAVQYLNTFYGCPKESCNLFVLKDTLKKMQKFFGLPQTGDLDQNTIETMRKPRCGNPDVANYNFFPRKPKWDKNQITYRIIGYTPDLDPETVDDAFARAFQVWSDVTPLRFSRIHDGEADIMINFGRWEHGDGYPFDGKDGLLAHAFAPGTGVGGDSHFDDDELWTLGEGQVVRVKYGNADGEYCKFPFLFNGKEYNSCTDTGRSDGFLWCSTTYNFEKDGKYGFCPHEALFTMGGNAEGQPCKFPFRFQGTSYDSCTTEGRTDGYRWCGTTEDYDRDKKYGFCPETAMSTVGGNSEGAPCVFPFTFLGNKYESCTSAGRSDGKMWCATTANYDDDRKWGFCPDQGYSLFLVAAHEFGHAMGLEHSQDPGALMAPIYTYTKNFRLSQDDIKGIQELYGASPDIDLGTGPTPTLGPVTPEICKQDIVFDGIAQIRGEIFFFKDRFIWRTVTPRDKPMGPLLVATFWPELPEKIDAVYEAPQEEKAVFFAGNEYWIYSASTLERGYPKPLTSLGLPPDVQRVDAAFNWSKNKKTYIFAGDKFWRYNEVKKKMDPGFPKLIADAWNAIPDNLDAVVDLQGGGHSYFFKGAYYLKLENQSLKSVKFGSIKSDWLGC
# Chain of Matrix metalloproteinase 2/9 (Homo sapiens) (P14780 whole entry, looked up): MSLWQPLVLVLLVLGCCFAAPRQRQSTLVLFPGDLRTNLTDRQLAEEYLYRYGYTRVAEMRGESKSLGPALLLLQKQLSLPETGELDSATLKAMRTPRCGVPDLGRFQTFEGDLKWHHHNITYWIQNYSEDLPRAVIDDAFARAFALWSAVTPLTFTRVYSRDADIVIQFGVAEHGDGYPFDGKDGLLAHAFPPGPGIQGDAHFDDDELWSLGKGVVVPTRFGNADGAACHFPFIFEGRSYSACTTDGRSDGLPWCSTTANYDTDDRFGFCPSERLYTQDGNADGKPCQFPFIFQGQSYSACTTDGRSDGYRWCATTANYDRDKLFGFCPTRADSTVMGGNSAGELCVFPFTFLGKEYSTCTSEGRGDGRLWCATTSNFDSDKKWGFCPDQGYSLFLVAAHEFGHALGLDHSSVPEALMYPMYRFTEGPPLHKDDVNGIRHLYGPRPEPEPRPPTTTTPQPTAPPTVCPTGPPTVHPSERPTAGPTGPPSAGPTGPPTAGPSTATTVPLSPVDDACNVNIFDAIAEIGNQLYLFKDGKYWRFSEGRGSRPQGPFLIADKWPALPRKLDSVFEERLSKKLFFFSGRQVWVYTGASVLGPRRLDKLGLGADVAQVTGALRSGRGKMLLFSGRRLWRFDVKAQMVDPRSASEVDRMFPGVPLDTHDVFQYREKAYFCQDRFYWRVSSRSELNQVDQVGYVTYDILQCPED
# Summary of the method: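 HT1080 cells exposed to 5 µM compound for 24 h at 37 °C on fluorescent gelatin. Cells then fixed, mounted in antifade reagent and imaged by inverted fluorescence microscopy. Degradation of the fluorescent gelatin compared with control.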
# HT-1080 = assay: Inhibition of cell migration in human HT1080 cells at 5 uM after 24 hrs by transwell migration assay; format: functional, cell-based
# Summary of the method: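 Transwell migration: 8 × 10^4 HT1080 cells in serum-free medium with compound placed in upper chamber; lower chamber held DMEM with 10% FBS as attractant. After 24 h, non-migrated cells swabbed off; migrated cells stained with crystal violet and counted in five random fields, expressed as % of control.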
# [7] = biological target: Matrix metalloproteinase-9 (Homo sapiens) (UniProt P14780); assay: Inhibition of MMP-9 activity in human HT1080 cells at 5 uM by gelatin zymography; format: cell-based; details: HT-1080; summary of the method: as §1
# [8] = biological target: 72 kDa type IV collagenase (Homo sapiens) (UniProt P08253); assay: Inhibition of MMP-2 activity in human HT1080 cells at 5 uM by gelatin zymography; format: cell-based; details: HT-1080; summary of the method: as §1
# Chain of Matrix metalloproteinase-9 (Homo sapiens) (P14780 whole entry): as the sequence (P14780 whole entry, looked up) above
Compound,inhibition [1],inhibition [2],inhibition [3],further results
COc1ccc2c(=O)c(-c3c(-c4ccccc4)oc4cc(OC)ccc4c3=O)c(-c3ccccc3)oc2c1,inactive,inactive,–,–
COc1ccc(-c2oc3cc(OC)cc(OC)c3c(=O)c2-c2c(-c3ccc(OC)cc3)oc3cc(OC)cc(OC)c3c2=O)cc1,inactive,inactive,–,–
COc1ccccc1-c1oc2ccccc2c(=O)c1-c1c(-c2ccccc2OC)oc2ccccc2c1=O,inactive,inactive,–,–
COc1ccc(-c2oc3cc(O)cc(O)c3c(=O)c2-c2c(-c3ccc(OC)c(OC)c3)oc3cc(O)cc(O)c3c2=O)cc1OC,–,–,Active,–
COc1cc(OC)c2c(=O)c(-c3c(-c4ccccc4)oc4cc(OC)cc(OC)c4c3=O)c(-c3ccccc3)oc2c1,inactive,inactive,–,–
O=c1c(-c2c(-c3ccccc3)oc3cc(O)ccc3c2=O)c(-c2ccccc2)oc2cc(O)ccc12,–,–,inactive,inhibition [4]: inactive
O=c1c(-c2c(-c3ccco3)oc3ccccc3c2=O)c(-c2ccco2)oc2ccccc12,–,–,Active,–
O=c1c(-c2c(/C=C/c3ccccc3)oc3ccccc3c2=O)c(/C=C/c2ccccc2)oc2ccccc12,–,–,inactive,inhibition [4]: inactive
COc1ccc(-c2oc3ccccc3c(=O)c2-c2c(-c3ccc(OC)cc3)oc3ccccc3c2=O)cc1,inactive,inactive,–,–
COc1ccc(-c2oc3cc(O)cc(O)c3c(=O)c2-c2c(-c3ccc(OC)cc3)oc3cc(O)cc(O)c3c2=O)cc1,Dose-dependent effect,Dose-dependent effect,90%,Activity [5]: Non-toxic; inhibition [6]: Active; inhibition [4]: 90%; inhibition (HT-1080): Active; inhibition [7]: 90%; inhibition [8]: 60%
COc1ccc(-c2cc(=O)c3c(O)cc(O)cc3o2)cc1,–,–,–,inhibition [7]: inactive; inhibition [8]: inactive

# Reference: ChEMBL document CHEMBL3585295, “Synthesis and discovery of (I-3,II-3)-biacacetin as a novel non-zinc binding inhibitor of MMP-2 and MMP-9” (Bioorg Med Chem, 2015)
